Rows were chosen to be rich in hits. Some 1.8% of all compounds tested hit in one or more screens of this group.
Runt-CBFb FRET – inhibitors of RUNX1 Runt–CBFb binding, primary screen, biochemical, FRET, Cerulean-Runt, Venus-CBFb, uHTS | 220,000 compounds, 0.46% hits | inhibition, % at 20 µM | Runt-related transcription factor 1 (Homo sapiens) + Core-binding factor subunit beta … | Cerulean-Runt/Venus-CBFb FRET ratio 530/480, 1 h;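 active means inhibition over about 50% at 20 µM in the single-dose screen, limit read from the data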;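 further: 0% = DMSO wells and 100% = excess unlabeled CBFb competitor control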
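Measured by: fluorescence energy transfer, 422 nm excitation, 530/480 nm emission; test system: Cerulean-tagged RUNX1 Runt domain (FRET donor) fusion protein; buffer or medium: Tris pH 7.5 buffer with BSA; compound: one dose, 20 µM compound, 1% DMSO; times: two 1 h room-temperature incubations shielded from light; benchmarks: unlabeled CBFb 5 µM, positive control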
Runt-SMMHC FRET – inhibitors of RUNX1 Runt–CBFb-SMMHC binding, primary screen, biochemical, FRET, Cerulean-Runt, Venus-CBFb-SMMHC, uHTS; inhibition, % at 20 µM; 220,000 compounds, 0.74% hits; Runt-related transcription factor 1 (Homo sapiens) + Core-binding factor subunit beta …; Cerulean-Runt/Venus-CBFb-SMMHC FRET ratio 530/480, 1 h;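 active means mean inhibition across duplicate retests at 20 µM reaching about 50%, limit read from the data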;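 further: 0% = DMSO wells and 100% = wells with excess untagged CBFb-SMMHC; inhibitors lower the FRET ratio by blocking Runt binding to CBFb-SMMHC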
RanGTP-Impb inh – inhibitors of RanGTP-importin-beta interaction, primary screen, biochemical, FRET, CFP-Ran, YFP-importin-beta, homogeneous; cell-free CFP-Ran/YFP-importin-beta FRET ratio; 300,000 compounds, 1.1% hits; inhibition, % (concentration not given with the values); AID 2216, 2009;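 active means more than half of the replicate wells show a fall in the fluorescence ratio signal beyond about 16%, limit read from the data, passing the limit was not always enough; inconclusive means exactly half of the replicate wells pass the set limit; inactive means fewer than half of replicates pass the limit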;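 further: 0% = DMSO wells and 100% = Ran loaded with GDP instead of GTP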
Hck-Nef inh – inhibitors of Nef-activated human Hck kinase, primary screen, biochemical, Z-Lyte FRET, 384-well, Hck-YEEI; inhibition, % at 20 µM; 220,000 compounds, 0.68% hits; AID 463187, 2010; Tyrosine-protein kinase HCK (Homo sapiens), P08631; Recombinant Hck-YEEI plus Nef, Z-Lyte FRET kinase assay;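 active means Hck-Nef kinase inhibition above about 50%, limit read from the data; inactive means inhibition below that limit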;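 further: 0% = DMSO with Hck plus Nef and 100% = Hck alone without Nef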
Target sequence (P08631 whole entry, looked up): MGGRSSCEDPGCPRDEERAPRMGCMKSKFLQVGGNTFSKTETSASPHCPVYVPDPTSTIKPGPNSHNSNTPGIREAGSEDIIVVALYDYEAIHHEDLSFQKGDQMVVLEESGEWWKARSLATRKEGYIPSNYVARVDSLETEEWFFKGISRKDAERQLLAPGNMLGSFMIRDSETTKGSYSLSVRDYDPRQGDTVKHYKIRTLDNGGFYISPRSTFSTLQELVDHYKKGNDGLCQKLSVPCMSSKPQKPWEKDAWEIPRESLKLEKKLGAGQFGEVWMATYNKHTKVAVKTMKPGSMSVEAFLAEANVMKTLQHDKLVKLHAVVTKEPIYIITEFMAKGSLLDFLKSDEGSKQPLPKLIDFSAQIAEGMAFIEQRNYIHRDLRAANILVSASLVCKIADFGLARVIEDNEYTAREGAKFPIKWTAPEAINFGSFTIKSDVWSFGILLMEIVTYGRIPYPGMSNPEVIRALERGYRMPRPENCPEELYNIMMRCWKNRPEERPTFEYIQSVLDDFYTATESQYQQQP
An asterisk follows results filed as active; ? = inconclusive; · = no result given; + = active, no number.

SMILES | Runt-CBFb FRET | Runt-SMMHC FRET | RanGTP-Impb inh | Hck-Nef inh
Cc1c(C(=O)O)cccc1-n1c(C)cc(C=O)c1C | 14 | 92* | 7 | 7
Cc1ccc(NC(=S)NCC2CCN(C(C)c3ccccc3)C2)cc1C (stereo unspecified) | 0 | 1 | -1 | 3
N#C/C(=C\c1ccccc1)C(=O)Nc1ccccn1 | · | · | 49* | ·
COc1ccc(C=Nc2cccnc2N)cc1 | · | · | 25* | ·
COc1ccc(NC(=O)n2ncc3c(C)cccc32)cc1 | · | · | 2 | ·
Cc1nc(COC(=O)c2ccc(S(=O)(=O)N3CCCC3)cc2)cs1 | -2 | -5 | 2 | 0
COc1ccc(C(=O)NC(=S)NCc2cccnc2)cc1Cl | · | · | 8 | ·
CCN(CC)Cc1c(O)ccc2cc(-c3nc4ccccc4n3C)c(=O)oc12 | · | · | 132* | ·
Cc1ccccc1-c1ccc(/C=C2/SC(N3CCOCC3)=NC2=O)o1 | -21 | -42 | 20* | 10
COc1ccc(OC)c(NC(=O)CNC(=O)c2ccc([N+](=O)[O-])cc2)c1 | 1 | 1 | 5 | 19
Cc1oc(C)c2c(=O)ccc3c(c12)OC(N)=C(C#N)C3c1ccccc1 (stereo unspecified) | 6 | -1 | 5 | -1
Cc1ccc(O)c(Nc2c3ccccc3nc3ccccc23)c1 | · | · | 24* | ·
Cc1cccn2c(=O)c3cc(C(=O)NC(C)c4ccccc4)c(=N)n(CCCn4ccnc4)c3nc12 (stereo unspecified) | 38 | 88* | + | +
CCCn1nc(NS(=O)(=O)c2ccccc2)c2cc3ccccc3nc21 | -8 | -12 | 2 | ·
Cc1cc(=O)oc2cc(NS(=O)(=O)c3ccccc3)ccc12 | 38 | 91* | 3 | 114*
C=CCOc1ccc(/C=C(\C#N)C(=O)Nc2ccccn2)cc1 | · | · | 17* | ·
Cc1cc(NC(=O)CSc2nnc(-c3cccnc3)n2Cc2ccccc2)no1 | -2 | -2 | ? | -7
CC1(C)CC(=O)C2=C(C1)N(CCN1CCOCC1)C1=C(C(=O)CC(C)(C)C1)C2c1cccc(F)c1 | 63* | 78* | 130* | 39
COc1ccc(-c2ccc(NC(=O)c3ccco3)cc2)nn1 | · | · | 1 | ·
CCCCn1c(NS(=O)(=O)c2ccccc2)c(S(=O)(=O)c2ccc(C)cc2)c2nc3ccccc3nc21 | 6 | 53* | 51* | 66*
COCCCNC(=O)CCCN1C(=O)c2cccnc2Sc2ccccc21 | · | · | 1 | ·
CN(CC(=O)Nc1ccc(F)c(F)c1F)C(=O)CCc1nc2sc3c(c2c(=O)[nH]1)CCCC3 | · | · | 1 | ·
CC(C)CC(C(=O)O)N1C(=O)C2C3CC(C2C1=O)C1C(c2ccccc2)c2sc(=O)[nH]c2SC31 (stereo unspecified) | 13 | 29 | 100* | 4
O=C(O)CN1C(=O)C2C3CC(C2C1=O)C1C(c2ccccc2)c2sc(=O)[nH]c2SC31 (stereo unspecified) | 42 | 34 | 65* | 2
O=S(=O)(Cc1ccccc1)N1CCN(Cc2ccc(F)cc2Cl)CC1 | · | · | 4 | ·
SMILES | Runt-CBFb FRET | Runt-SMMHC FRET | RanGTP-Impb inh | Hck-Nef inh
COC(=O)C1=COC(C)C2CN3CCc4c([nH]c5cc(OC)c(OC)cc45)C3CC12 (stereo unspecified) | -16 | -43 | 5 | 21
C=CCOc1ccc(C2C(C#N)=C(N)N(Nc3ccccc3)C3=C2C(=O)CCC3)cc1OC (stereo unspecified) | 89* | 104* | 7 | 15
CC(=Nc1ccc(C)cc1)c1sc2ccccc2c1O | -45 | 51 | 73* | 1
O=C(Nc1cccc(-c2nc3cccnc3s2)c1)c1cccnc1Cl | -1 | 5 | 2 | 20
Cc1ccc(CNC(=O)CN2C(=O)c3ccccc3S2(=O)=O)cc1 | · | · | -2 | ·
COc1ccc2[nH]c3c(N4CCc5ccccc5C4)ncnc3c2c1 | -1 | -5 | 2 | 20
Cn1c(=N)c(S(=O)(=O)c2ccc(F)cc2)cc2c(=O)n3ccccc3nc21 | 63* | 80* | 5 | 14
CN(C1CCCCC1)S(=O)(=O)c1ccc2[nH]c(=O)oc2c1 | 0 | 0 | ? | 7

Compound activity from PubChem BioAssay.
